Test results from PMC5730044 (International journal of medical microbiology : IJMM, 2014).
≈ marks a conversion by molar mass, not a printed value.

Experiments:
S. pneumoniae DSM20566 [1] = experiment: Biofilm inhibition assay; type: cell-based; conditions: DSM20566, TSB, 24 h
S. pneumoniae CF8919 [2] = experiment: Broth microdilution assay; type: cell-based; conditions: Streptococcus pneumoniae, CF8919, 18 h, read-out: 90% minimal inhibitory concentration
[3] = system: pneumococcal adherence to pulmonary epithelial A549 cells
[4] = system: S. pneumoniae DSM20566 adherence to A549 cells; experiment: Adherence inhibition assay on A549 cells; type: cell-based; conditions: Streptococcus pneumoniae, DSM20566, A549, 1.5 h, read-out: concentration giving 50% reduction in adherence levels (AIC50)
human erythrocytes = experiment: Erythrocyte hemolysis assay; type: cell-based; conditions: observed in HA assay with D39 protein
[5] = Erythrocyte hemolysis assay; type: cell-based, human; conditions: human, erythrocytes
S. pneumoniae D39 [6] = experiment: Biofilm inhibition assay; type: cell-based; conditions: D39, TSB, 24 h
S. pneumoniae [7] = experiment: Bactericidal activity, studied pneumococci; type: cell-based
S. pneumoniae BC7326 [8] = experiment: Minimal bactericidal concentration; type: cell-based; conditions: viability reduced by ≥99.9%
[9] = molecular target: recombinant NanA of DSM20566 (Streptococcus pneumoniae, UniProt P62575); type: biochemical, S. pneumoniae; conditions: for mechanism of inhibition: rNanA, Lineweaver-Burk / SigmaPlot analysis
S. pneumoniae DSM14378 [10] = experiment: Broth microdilution assay; type: cell-based; conditions: Streptococcus pneumoniae, DSM14378, 18 h, read-out: 90% minimal inhibitory concentration
S. pneumoniae D39 [11] = experiment: Minimal bactericidal concentration; type: cell-based; conditions: viability reduced by ≥99.9%
[12] = system: S. pneumoniae PN8828 adherence to A549 cells; experiment: Adherence inhibition assay on A549 cells; type: cell-based; conditions: Streptococcus pneumoniae, A549, 1.5 h, read-out: concentration giving 50% reduction in adherence levels (AIC50)
S. pneumoniae BC7326 [13] = experiment: Broth microdilution assay; type: cell-based; conditions: Streptococcus pneumoniae, BC7326, 18 h, read-out: 90% minimal inhibitory concentration
[14] = system: pneumococcal NA of strain DSM20566; experiment: Lectin-based hemagglutination; type: cell-based, S. pneumoniae; conditions: minimal NA inhibitory concentration
S. pneumoniae CF6937 [15] = experiment: Minimal bactericidal concentration; type: cell-based; conditions: viability reduced by ≥99.9%
S. pneumoniae BC7326 [16] = experiment: Biofilm inhibition assay; type: cell-based; conditions: BC7326, TSB, 24 h
S. pneumoniae BC57 [17] = experiment: Broth microdilution assay; type: cell-based; conditions: Streptococcus pneumoniae, BC57, 18 h, read-out: 90% minimal inhibitory concentration
S. pneumoniae PN8828 [18] = experiment: Broth microdilution assay; type: cell-based; conditions: Streptococcus pneumoniae, PN8828, 18 h, read-out: 90% minimal inhibitory concentration
S. pneumoniae BC57 [19] = experiment: Biofilm inhibition assay; type: cell-based; conditions: BC57, TSB, 24 h
S. pneumoniae CJ9400 [20] = experiment: Broth microdilution assay; type: cell-based; conditions: Streptococcus pneumoniae, CJ9400, 18 h, read-out: 90% minimal inhibitory concentration
S. pneumoniae [21] = experiment: Biofilm inhibition assay; type: cell-based; conditions: range among all tested strains
S. pneumoniae DSM20566 [22] = experiment: Minimal bactericidal concentration; type: cell-based; conditions: viability reduced by ≥99.9%
S. pneumoniae [23] = experiment: Broth microdilution assay; type: cell-based; conditions: Streptococcus pneumoniae, read-out: MIC90 values
Outline: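 Pneumococci were pre-grown in BHI with gentle shaking at 37°C for 4–5 h (mid-exponential), adjusted to McFarland 0.5 (1.5 × 10^8 cfu/mL) and diluted 50× in BHI. 50 µL bacteria plus 100 µL of two-fold compound dilutions (top 50 or 200 µM) in BHI were run in duplicate, overnight at 37°C, 5% CO₂. OD620 at 18 h minus 0 h was taken relative to no-compound growth control; MIC90 is 90% turbidity reduction.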

S. pneumoniae DSM14378 [24] = experiment: Minimal bactericidal concentration; type: cell-based; conditions: viability reduced by ≥99.9%
S. pneumoniae CJ9400 [25] = experiment: Biofilm inhibition assay; type: cell-based; conditions: CJ9400, TSB, 24 h
S. pneumoniae D39 [26] = experiment: Broth microdilution assay; type: cell-based; conditions: Streptococcus pneumoniae, D39, 18 h, read-out: 90% minimal inhibitory concentration
[27] = system: pneumococcal NA of strain CJ9400; experiment: Lectin-based hemagglutination; type: cell-based, S. pneumoniae; conditions: minimal NA inhibitory concentration
S. pneumoniae CF6937 [28] = experiment: Broth microdilution assay; type: cell-based; conditions: Streptococcus pneumoniae, CF6937, 18 h, read-out: 90% minimal inhibitory concentration
S. pneumoniae DSM20566 [29] = experiment: Broth microdilution assay; type: cell-based; conditions: Streptococcus pneumoniae, DSM20566, 18 h, read-out: 90% minimal inhibitory concentration
S. pneumoniae CF8919 [30] = experiment: Biofilm inhibition assay; type: cell-based; conditions: CF8919, TSB, 24 h
S. pneumoniae CJ9400 [31] = experiment: Minimal bactericidal concentration; type: cell-based; conditions: viability reduced by ≥99.9%
S. pneumoniae DSM14378 [32] = experiment: Biofilm inhibition assay; type: cell-based; conditions: DSM14378, TSB, 24 h
S. pneumoniae PN8828 [33] = experiment: Biofilm inhibition assay; type: cell-based; conditions: PN8828, TSB, 24 h
S. pneumoniae CF6937 [34] = experiment: Biofilm inhibition assay; type: cell-based; conditions: CF6937, TSB, 24 h
[35] = system: pneumococcal NA of strain D39; experiment: Lectin-based hemagglutination; type: cell-based, S. pneumoniae; conditions: for Inhibitory concentration (HA assay): minimal NA inhibitory concentration, strain D39
A549 cells = experiment: Cytotoxicity on confluent A549 cell monolayers; type: cell-based, human; conditions: 12.50 μM, A549, 72 h
Outline: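 Three-day-old confluent A549 monolayers were exposed to two-fold serial compound dilutions in duplicate for 72 h at 37°C, 5% CO₂. Cells were washed, fixed and crystal violet-stained, and dye was eluted in citrate/HCl/ethanol buffer for OD550. Viability is relative to six untreated controls. CC50 comes from mean dose-response curves of at least three assays. Morphology at 12.5 µM was checked by phase-contrast microscopy.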

pneumococcal NA [36] = molecular target: T1, pneumococcal NA (Streptococcus pneumoniae, UniProt P62575); type: biochemical, S. pneumoniae; conditions: data not shown
pneumococcal NA [37] = molecular target: T1, pneumococcal NA; conditions: ref Gut et al., 2011; cited from earlier work
pneumococcal NA [38] = molecular target: T1, pneumococcal NA; type: biochemical, S. pneumoniae; conditions: precipitated total proteins of all strains
viral NAs = conditions: ref Collins et al., 2008; cited from earlier work

Sequence of recombinant NanA of DSM20566 (P62575 116-1035 limits assumed): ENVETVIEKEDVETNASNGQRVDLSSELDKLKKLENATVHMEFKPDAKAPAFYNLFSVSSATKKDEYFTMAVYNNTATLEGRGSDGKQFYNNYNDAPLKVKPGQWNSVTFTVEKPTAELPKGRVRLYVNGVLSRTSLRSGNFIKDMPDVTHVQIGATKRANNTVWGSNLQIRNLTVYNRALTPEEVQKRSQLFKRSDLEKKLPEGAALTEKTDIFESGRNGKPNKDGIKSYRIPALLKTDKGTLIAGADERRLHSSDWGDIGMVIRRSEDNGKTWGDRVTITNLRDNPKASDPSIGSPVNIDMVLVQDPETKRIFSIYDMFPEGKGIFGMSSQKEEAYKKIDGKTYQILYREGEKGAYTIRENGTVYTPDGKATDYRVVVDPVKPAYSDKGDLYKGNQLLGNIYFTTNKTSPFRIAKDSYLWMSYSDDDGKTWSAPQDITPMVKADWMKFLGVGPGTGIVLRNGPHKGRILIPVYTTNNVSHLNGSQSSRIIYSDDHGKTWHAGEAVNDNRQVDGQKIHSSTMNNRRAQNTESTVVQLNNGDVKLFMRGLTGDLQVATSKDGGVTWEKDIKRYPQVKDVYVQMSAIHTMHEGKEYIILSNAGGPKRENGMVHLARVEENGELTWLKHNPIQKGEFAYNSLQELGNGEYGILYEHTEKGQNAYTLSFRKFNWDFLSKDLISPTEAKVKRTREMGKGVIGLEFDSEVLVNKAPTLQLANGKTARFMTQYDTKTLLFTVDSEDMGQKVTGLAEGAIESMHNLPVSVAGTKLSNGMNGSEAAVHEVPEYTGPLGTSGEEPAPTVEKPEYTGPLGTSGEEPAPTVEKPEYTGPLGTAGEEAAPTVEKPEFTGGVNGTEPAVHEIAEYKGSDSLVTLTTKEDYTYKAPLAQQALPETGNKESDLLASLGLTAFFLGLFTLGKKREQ
T1 sequence (P62575 54-1006): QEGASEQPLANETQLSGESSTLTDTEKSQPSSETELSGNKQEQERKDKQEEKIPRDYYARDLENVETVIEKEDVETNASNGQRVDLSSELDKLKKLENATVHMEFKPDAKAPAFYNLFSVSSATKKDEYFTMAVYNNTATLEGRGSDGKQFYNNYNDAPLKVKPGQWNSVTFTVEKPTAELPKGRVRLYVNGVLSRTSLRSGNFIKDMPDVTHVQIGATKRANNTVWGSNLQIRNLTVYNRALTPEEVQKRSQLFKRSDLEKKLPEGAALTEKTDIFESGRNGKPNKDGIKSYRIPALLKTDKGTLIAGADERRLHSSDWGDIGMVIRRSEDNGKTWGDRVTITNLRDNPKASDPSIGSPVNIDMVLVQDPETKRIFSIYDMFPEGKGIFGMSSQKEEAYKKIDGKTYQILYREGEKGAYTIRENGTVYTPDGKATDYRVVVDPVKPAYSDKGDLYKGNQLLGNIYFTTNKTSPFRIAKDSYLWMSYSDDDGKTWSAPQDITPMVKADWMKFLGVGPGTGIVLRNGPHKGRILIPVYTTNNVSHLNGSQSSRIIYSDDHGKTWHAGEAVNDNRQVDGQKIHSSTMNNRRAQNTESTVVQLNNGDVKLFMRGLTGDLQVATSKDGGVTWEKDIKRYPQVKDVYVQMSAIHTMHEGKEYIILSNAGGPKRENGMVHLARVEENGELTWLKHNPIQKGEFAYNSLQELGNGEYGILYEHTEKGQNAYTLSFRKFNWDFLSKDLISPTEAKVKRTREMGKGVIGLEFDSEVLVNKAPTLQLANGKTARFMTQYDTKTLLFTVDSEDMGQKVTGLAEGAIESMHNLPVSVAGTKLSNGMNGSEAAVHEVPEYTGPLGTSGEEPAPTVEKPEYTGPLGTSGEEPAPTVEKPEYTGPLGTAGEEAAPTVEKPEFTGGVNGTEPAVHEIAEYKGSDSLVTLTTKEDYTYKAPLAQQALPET

| Structure (SMILES) | 90% minimal biofilm inhibitory concentration (S. pneumoniae DSM20566 [1]) [µM] | MIC (S. pneumoniae CF8919 [2]) [µM] | 90% minimal biofilm inhibitory concentration (S. pneumoniae D39 [6]) [µM] | Bactericidal concentration (S. pneumoniae BC7326 [8]) [µM] | mechanism of inhibition [9] | MIC (S. pneumoniae DSM14378 [10]) [µM] | Bactericidal concentration (S. pneumoniae D39 [11]) [µM] | Inhibitory concentration (HA assay) [14] [µM] | Bactericidal concentration (S. pneumoniae CF6937 [15]) [µM] | 90% minimal biofilm inhibitory concentration (S. pneumoniae BC7326 [16]) [µM] | 90% minimal biofilm inhibitory concentration (S. pneumoniae BC57 [19]) [µM] | Bactericidal concentration (S. pneumoniae DSM20566 [22]) [µM] | Bactericidal concentration (S. pneumoniae DSM14378 [24]) [µM] | 90% minimal biofilm inhibitory concentration (S. pneumoniae CJ9400 [25]) [µM] | Inhibitory concentration (HA assay) [27] [µM] | 90% minimal biofilm inhibitory concentration (S. pneumoniae CF8919 [30]) [µM] | Bactericidal concentration (S. pneumoniae CJ9400 [31]) [µM] | 90% minimal biofilm inhibitory concentration (S. pneumoniae DSM14378 [32]) [µM] | 90% minimal biofilm inhibitory concentration (S. pneumoniae PN8828 [33]) [µM] | 90% minimal biofilm inhibitory concentration (S. pneumoniae CF6937 [34]) [µM] | also measured |
| --- | --- | --- | --- | --- | --- | --- | --- | --- | --- | --- | --- | --- | --- | --- | --- | --- | --- | --- | --- | --- | --- |
| COc1cc2oc(-c3ccc(O)cc3O)c(CC=C(C)C)c(=O)c2c(O)c1/C=C/C(C)C [artocarpin] | 2.88 ± 0.07 | 1.45 ± 0.01 (≈ 0.633 µg/mL) | 2.22 ± 0.76 | 3.32 ± 1.94 | mixed-type inhibition | 5.75 ± 0.13 (≈ 2.51 µg/mL) | 2.50 ± 0.77 | 7.7 ± 4.0 | 3.44 ± 1.53 | 2.02 ± 0.62 | 2.35 ± 0.68 | 3.13 ± 0.00 | 4.69 ± 1.98 | 2.97 ± 0.13 | 2.6 ± 1.1 | 1.15 ± 0.34 | 2.74 ± 0.68 | 2.37 ± 0.67 | 1.40 ± 0.07 | 2.73 ± 0.27 | effect on A549 cell viability under adherence assay conditions (in words) [3]: did not affect cell viability; IC50 [4]: 7.5 µM; concentration at which erythrocytes were lysed (human erythrocytes): b The erythrocytes were lysed in the presence of artocarpin at concentrations higher than 10 µM.; hemolysis at 3 h, 31.6 µM [5]: 20%; factor of reduction of viability of pneumococci (S. pneumoniae [7]; within 18 h): > 1000; IC50 [12]: 4.1 µM; MIC (S. pneumoniae BC7326 [13]): 1.12 ± 0.37 µM (≈ 0.489 µg/mL); MIC (S. pneumoniae BC57 [17]): 1.45 ± 0.04 µM (≈ 0.633 µg/mL); MIC (S. pneumoniae PN8828 [18]): 0.99 ± 0.48 µM (≈ 0.432 µg/mL); MIC (S. pneumoniae CJ9400 [20]): 3.45 ± 2.05 µM (≈ 1.51 µg/mL); mean MBIC90 values (S. pneumoniae [21]): 1.15 to 2.97 µM; MIC90 (S. pneumoniae [23]): 0.99 to 5.75 µM (≈ 0.432 to 2.51 µg/mL); MIC (S. pneumoniae D39 [26]): 1.29 ± 0.31 µM (≈ 0.563 µg/mL); MIC (S. pneumoniae CF6937 [28]): 3.39 ± 2.1 µM (≈ 1.48 µg/mL); MIC (S. pneumoniae DSM20566 [29]): 5.58 ± 0.97 µM (≈ 2.44 µg/mL); activity in HA assay (in words) ([35]; reference strain D39): no activity; cytotoxic effect (in words) (A549 cells): no cytotoxic effect |
| CC(=O)N[C@H]1[C@H]([C@H](O)[C@H](O)CO)OC(C(=O)O)=C[C@@H]1N=C(N)N [zanamivir] | > 50 | > 50 | > 50 | > 50 |  | > 50 | > 50 | >100 | > 50 | > 50 | > 50 | > 50 | > 50 | > 50 | >100 | > 50 | > 50 | > 50 | > 50 | > 50 | inhibition of NA activity, CL-based assay (in words) (pneumococcal NA [36]): inefficacy; MIC (S. pneumoniae BC7326 [13]): > 50 µM; MIC (S. pneumoniae BC57 [17]): > 50 µM; MIC (S. pneumoniae PN8828 [18]): > 50 µM; MIC (S. pneumoniae CJ9400 [20]): > 50 µM; inhibitory potency to pneumococcal NA (in words) (pneumococcal NA [37]): weak; MIC (S. pneumoniae D39 [26]): > 50 µM; MIC (S. pneumoniae CF6937 [28]): > 50 µM; MIC (S. pneumoniae DSM20566 [29]): > 50 µM; inhibition of NA activity, FL-based assay (in words) (pneumococcal NA [38]): did not show an effect; Inhibitory concentration (HA assay) [35]: >100 µM |
| CCC(CC)O[C@@H]1C=C(C(=O)O)C[C@H](N)[C@H]1NC(C)=O [oseltamivir, Oseltamivir carboxylate] | > 50 |  | > 50 | > 50 | competitively inhibited |  | > 50 | 2.1 ± 1.3 | > 50 | > 50 | > 50 | > 50 | > 50 | > 50 | 0.3 ± 0.0 | > 50 | > 50 | > 50 | > 50 | > 50 | Ki (viral NAs): 0.00032 µM; effect on adhesion of pneumococci to A549 cells (in words) ([3]; DSM20566 and PN8828): did not reduce pneumococcal adherence; concentration up to which no inhibitory or bactericidal activity was exhibited (S. pneumoniae [7]; maximum tested concentration): > 50 µM; factor by which inhibitory activity on bacterial NAs is lower than on viral NAs ([9]; compared to viral NAs Ki of 0.32 nM): 1000; Ki ([9]; rNanA of DSM20566, MUNANA substrate): 0.23 µM; inhibitory potency to pneumococcal NA (in words) (pneumococcal NA [37]): medium; Inhibitory concentration (HA assay) [35]: 10.0 ± 0.0 µM |
